CAL PDZ FP-1: inhibitors of human CAL PDZ peptide binding; AID 504414; inhibition, % at 20 µM; purified CAL PDZ, TMR-peptide fluorescence polarization, 1 h; Q9HD26; 330,000 tested, 0.02% active;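 active = highest replicate inhibition of at least 40%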;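 also: plate controls were DMSO neutral control wells for no effect and unlabeled competitor peptide control wells for full effect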
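System: tagged CAL PDZ domain. Schedule: 1 h room-temperature incubation prior to read. Signal: fluorescence polarization (mP). Measure: percent inhibition from loss of millipolarization.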
ERAP1 inh: ERAP1 (human) enzyme inhibition | AID 652197 | Q9NZ08 | recombinant ERAP1, Leu-AMC fluorescence, 60 min | 340,000 tested, 0.15% active | inhibition, % at 10.7 µM;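 active = mean replicate inhibition of at least 30%, or all replicates individually reaching that 30% level; inactive = mean below 30% and not every replicate reaching it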;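 also: 0% = neutral control wells and 100% = L-leucinethiol positive control wells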
S100A4 MyoIIA: blocks human S100A4 binding to myosin IIA peptide; P26447; S100A4/TAMRA-MyoIIA peptide fluorescence polarization; inhibition, % at 10.7 µM; 360,000 tested, 0.14% active;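 active = mean inhibition of at least 70% across replicates, with every replicate also reaching that level; inconclusive = mean inhibition reaches 70% but some replicates fall short; inactive = mean inhibition below 70%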
Target sequence (P26447 whole entry, looked up): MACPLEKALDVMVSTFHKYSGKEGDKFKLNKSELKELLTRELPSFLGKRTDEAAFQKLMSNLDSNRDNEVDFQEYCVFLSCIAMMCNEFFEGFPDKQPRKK
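Material: S100A4 monomer (human). Medium: Calcium-containing HEPES buffer, pH 7.2. Probe or stimulus: labelled myosin peptide probe, 5 nM. Compound dosing: one concentration per compound. Timing: polarization read 5 min after assay mix addition, stable 5–60 min. Benchmarks: DMSO as neutral control, TFP as positive control.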
CAL PDZ FP-2: CAL PDZ (human) peptide binding inhibition | Q9HD26 | purified CAL PDZ, TMR-peptide fluorescence polarization, 1 h | inhibition, % at 24.9 µM | 300,000 tested, 0.92% active;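 active = mean inhibition of at least 30% with at least half of replicates also reaching 30%; inconclusive = no clear call, values can overlap the other calls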;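 also: 0% = DMSO neutral control and 100% = excess unlabeled competitor peptide PRC23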
SIRT5 inh: inhibitors of human sirtuin-5 desuccinylase; Q9NXA8; 330,000 tested, 1.1% active; inhibition, % at 15 µM; Purified SirT5, succinyl-peptide AMC, trypsin-coupled fluorescence; in the data active = inhibition above about 15%; inconclusive = no clear call, values can overlap the other calls
Target sequence (Q9NXA8 whole entry, looked up): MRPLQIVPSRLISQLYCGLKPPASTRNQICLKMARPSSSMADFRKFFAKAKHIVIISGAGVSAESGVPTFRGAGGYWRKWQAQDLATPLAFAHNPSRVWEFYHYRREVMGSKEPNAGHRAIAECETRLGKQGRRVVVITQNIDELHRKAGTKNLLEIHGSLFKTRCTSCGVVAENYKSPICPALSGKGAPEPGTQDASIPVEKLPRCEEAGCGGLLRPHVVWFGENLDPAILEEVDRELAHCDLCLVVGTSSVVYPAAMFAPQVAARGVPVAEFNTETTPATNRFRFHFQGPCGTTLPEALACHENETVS
DENV2 CPE rescue: protects cells from dengue virus 2 cytopathic effect. CPE inhibition, % at 9.99 µM. 350,000 tested, 1.7% active. DENV2-infected cells, cytopathic effect rescue, plate reader; in the data active = CPE inhibition above about 20%, passing the limit was not always enough; inconclusive = no clear call, values can overlap the other calls; tested in BHK-21 cells;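 also: 0% = median of neutral control wells and 100% = median of positive control wells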
Numbers without * were called inactive; ? = inconclusive; · = not tested or not shown; + = active, no number; ! = not active in a repeat. Only some compounds are listed: those with a hit (about 2.9% of all), similar ones and a draw of the others.

SMILES | CAL PDZ FP-1 | ERAP1 inh | S100A4 MyoIIA | CAL PDZ FP-2 | SIRT5 inh | DENV2 CPE rescue
C[C@H]1CCCCO[C@H](CN(C)C(=O)Nc2ccc(F)cc2)[C@@H](C)CN([C@@H](C)CO)C(=O)c2cc(NC(=O)Nc3ccc(F)cc3)ccc2O1 | · | 3 | -15 | · | 6 | 46*
COc1ccc(CC(=O)Nc2ccc(S(=O)(=O)Nc3cc(C)nc(C)n3)cc2)cc1OC | · | 6 | -15 | · | -2 | 30*
O=S(=O)(c1cccs1)N1CCCCN2[C@H](CO)[C@H](c3ccc(-c4ccccc4)cc3)[C@@H]2C1 | · | -2 | -2 | · | 5 | 23*
COc1ccc(NC(=O)Nc2ccc3c(c2)C(=O)N([C@@H](C)CO)C[C@@H](C)[C@H](CN(C)S(=O)(=O)c2ccccc2)OCCCC[C@@H](C)O3)cc1 | · | 2 | 6 | · | 15* | 15
COc1ccc(S(=O)(=O)N(C)C[C@@H]2Oc3c(NC(=O)C4CCCCC4)cccc3C(=O)N([C@H](C)CO)C[C@@H]2C)cc1 | · | 0 | -30 | · | 0 | 20*
COc1ccc(S(=O)(=O)NCCC(=O)OCC(=O)c2ccc[nH]2)cc1[N+](=O)[O-] | 0 | -3 | -2 | 46* | -4 | -2
COCC#Cc1cnc2c(c1)C(=O)N([C@H](C)CO)C[C@@H](C)[C@H](CN(C)C(=O)Cc1ccccc1)O2 | · | -4 | 13 | · | 31* | -8
CN1c2ccc(-c3ccccc3)cc2[C@@H]2[C@@H](CCN2S(=O)(=O)c2ccccc2F)[C@@H]1CO | · | 1 | 13 | · | 5 | 68*
O=C(c1cccnc1)N1C[C@@H]2[C@H](c3ccccc31)[C@H](CO)N2C(=O)Nc1ccc(F)cc1 | · | 1 | 18 | · | 0 | -3
Cc1nn(C)cc1NC(=O)C[C@H]1CC[C@@H]2[C@H](COc3ccc(NC(=O)NC(C)C)cc3C(=O)N2C)O1 | · | -1 | -1 | · | -2 | 33*
CCOc1ccccc1CNC(=O)CN1C(=O)CSc2ccc(S(=O)(=O)N3CCOCC3)cc21 | -1 | -4 | -2 | + | -2 | 3
C[C@H]1CN([C@@H](C)CO)C(=O)c2cc(C#CCc3ccccc3)cnc2O[C@H]1CN(C)Cc1ccc(C(=O)O)cc1 | · | 11 | 3 | · | -1 | -3
COc1ccc(COCC23N=C4SCc5ccccc5C(=O)N4[C@H](c4ccccc4O2)[C@H]3COC(=O)c2ccccc2)cc1 | · | -2 | -28 | · | 3 | 12
CC(C)(C)OC(=O)N1CCC(NC(=O)c2[nH]cnc2C(=O)Nc2cccc(Cl)c2)CC1 | 0 | 2 | 12 | 45* | · | ·
COc1ccc(-c2csc(N(Cc3ccco3)C(=O)c3cccs3)n2)cc1 | 191* | -2 | -4 | -3 | -3 | -2
CC(C)C1Cc2ccccc2-c2[nH]c(=S)[nH]c(=O)c21 (stereo unspecified) | · | -2 | -2 | · | -5 | 72*
CCCNC(=O)N1[C@H](C#N)[C@H](c2ccccc2-c2ccc(OC)cc2)[C@@H]1CO | · | 2 | 13 | · | -3 | -4
CC1CN(S(=O)(=O)c2ccc(CN3C(=O)c4cccnc4C3=O)s2)c2ccccc2O1 (stereo unspecified) | 0 | -3 | -2 | 52* | 24* | -4
COC(=O)c1ccc2nc(-c3ccc(C#N)cc3)c(Cc3cccc(F)c3)n2c1 | · | · | 1 | · | · | 41*
COCCOC(=O)N1C(=O)[C@@]2(c3cc(C#CCCO)ccc31)[C@H](C(=O)NC[C@H](O)c1ccccc1)[C@H]1C(=O)O[C@H](c3ccccc3)[C@H](c3ccccc3)N1[C@@H]2c1ccc(O)cc1 | · | -1 | -8 | · | 3 | 5
C[C@@H]1CN([C@H](C)CO)C(=O)c2cc(NC(=O)NC3CCCCC3)ccc2O[C@@H]1CN(C)S(=O)(=O)c1ccccc1 | · | 0 | 3 | · | -3 | -5
CC(C)NC(=O)Nc1ccc2c(c1)C(=O)N([C@H](C)CO)C[C@H](C)[C@@H](CN(C)C(=O)Nc1ccccc1)OCCCC[C@H](C)O2 | · | · | -16 | · | 2 | -1
CCNC(=O)C[C@@H]1CC[C@@H]2[C@H](COc3ccc(NC(=O)c4cccs4)cc3C(=O)N2C)O1 | · | 2 | -5 | · | -2 | 4
CCNC(=O)C[C@@H]1CC[C@H]2[C@@H](COC[C@@H](O)CN2Cc2ccc(Cl)c(Cl)c2)O1 | · | 1 | 9 | · | -20 | -14
CCOc1ccc(NC(=O)CN2CCN(CC(=O)Nc3ccccc3OC)CC2)cc1 | · | -2 | -1 | 123* | -2 | -7
SMILES | CAL PDZ FP-1 | ERAP1 inh | S100A4 MyoIIA | CAL PDZ FP-2 | SIRT5 inh | DENV2 CPE rescue
CCC(=NC)C1=C(O)CC(c2ccccc2)CC1=O (stereo unspecified) | · | -1 | -1 | 71* | -2 | 19
CO[C@H]1CN(C)C(=O)c2ccc(NS(=O)(=O)c3cccc(F)c3)cc2OC[C@@H](C)N(Cc2cc(F)ccc2F)C[C@H]1C | · | -3 | -3 | · | · | 49*
COc1cccc(OC)c1OCCN1CCCC1 | -2 | -2 | 1 | -6 | 21* | 0
CCC(=O)N1CC(=O)N2[C@H](CO)[C@@H](c3ccc(C#Cc4cccnc4)cc3)[C@H]2C1 | · | 0 | 3 | · | 0 | 3
COc1ccc(C(C)=NNc2ccc([N+](=O)[O-])cc2S(=O)(=O)Nc2ccccc2C(=O)O)c(OC)c1 | 0 | -55 | 1 | 0 | 15* | -1
C/C=C\C(=O)Nc1cccc(C2=NOC3(C2)C[C@@H](C(N)=O)N(C(=O)c2ccc(OC)cc2)C3)c1 (stereo partly specified) | · | 2 | 12 | · | -1 | 22*
Cc1ccc2nc(/C(C#N)=C/c3ccc(O)c(O)c3)[nH]c2c1 | 1 | -1 | -9 | 6 | 20* | 3
Cc1ccc(S(=O)(=O)N(C)C[C@H]2OCCCC[C@@H](C)Oc3ccc(NS(=O)(=O)c4ccccc4)cc3C(=O)N([C@@H](C)CO)C[C@H]2C)cc1 | · | 3 | -4 | · | 22* | -6
C/C=C/c1cnc2c(c1)C(=O)N([C@@H](C)CO)C[C@H](C)[C@@H](CN(C)C(=O)Cc1ccccn1)O2 | · | -2 | -11 | · | -6 | -1
CC(OC(=O)c1ccccc1NCCO)C(=O)NC1CCCCC1C (stereo unspecified) | -1 | -2 | -5 | -11 | -6 | 69*
COCC(=O)N1CC2(C1)CN(C(=O)NC1CCCC1)[C@@H](CO)c1c2c2ccc(OC)cc2n1C | · | -1 | -6 | · | -1 | ?
CCNC(=O)[C@H]1[C@H](CO)[C@H]2Cn3c(ccc(-c4ccccc4F)c3=O)[C@H]2N1C | · | 1 | 1 | · | -8 | -5
Cc1ccc(S(=O)(=O)N(C)C[C@@H]2OCCCC[C@@H](C)Oc3ccc(NS(=O)(=O)c4ccc(Cl)cc4)cc3C(=O)N([C@H](C)CO)C[C@@H]2C)cc1 | · | 1 | -2 | · | 15 | ?
CCOC(=O)c1[nH]ncc1CN1CCCC(C(=O)c2ccc(OC)c(OC)c2)C1 (stereo unspecified) | -2 | -2 | 12 | -5 | -3 | -2
CO[C@H]1CN(C)C(=O)c2ccc(NS(=O)(=O)c3cn(C)cn3)cc2OC[C@H](C)N(CC2CC2)C[C@@H]1C | · | 0 | 2 | · | 1 | -1
C[C@@H]1CN([C@H](C)CO)C(=O)c2cc(NC(=O)Nc3ccccc3)ccc2O[C@@H]1CN(C)Cc1ccccc1 | · | 0 | 8 | · | 18* | -8

Screening results: PubChem BioAssay, Broad Institute
